Published values pooled from the literature.
Compare with care: the assays were run in different laboratories.
Target: Serine/threonine-protein kinase tousled-like 1 (TLK1, Homo sapiens, UniProt Q9UKI8)
Residues used in one study (Q9UKI8 1-766): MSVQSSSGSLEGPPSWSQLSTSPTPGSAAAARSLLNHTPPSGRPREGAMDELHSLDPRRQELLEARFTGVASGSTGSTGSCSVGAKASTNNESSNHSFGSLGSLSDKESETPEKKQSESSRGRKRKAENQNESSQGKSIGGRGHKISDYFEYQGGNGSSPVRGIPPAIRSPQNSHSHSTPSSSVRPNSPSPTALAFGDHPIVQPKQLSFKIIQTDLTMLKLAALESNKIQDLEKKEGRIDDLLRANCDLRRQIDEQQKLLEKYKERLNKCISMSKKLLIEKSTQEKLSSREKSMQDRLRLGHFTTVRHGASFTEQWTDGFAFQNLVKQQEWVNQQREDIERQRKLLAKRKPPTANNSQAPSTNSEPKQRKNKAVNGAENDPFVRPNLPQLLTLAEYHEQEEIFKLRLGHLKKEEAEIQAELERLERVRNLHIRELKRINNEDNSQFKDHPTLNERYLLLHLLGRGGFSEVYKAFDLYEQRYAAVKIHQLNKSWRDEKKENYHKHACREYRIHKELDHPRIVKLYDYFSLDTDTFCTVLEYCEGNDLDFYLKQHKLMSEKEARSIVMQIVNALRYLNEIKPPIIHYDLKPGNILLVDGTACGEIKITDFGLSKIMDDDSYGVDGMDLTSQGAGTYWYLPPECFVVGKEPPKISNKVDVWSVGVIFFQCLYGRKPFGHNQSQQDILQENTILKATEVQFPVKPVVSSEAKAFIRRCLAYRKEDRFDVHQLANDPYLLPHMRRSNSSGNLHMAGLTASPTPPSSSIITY

| SMILES | effect on | method | tested at | remaining binding |
| --- | --- | --- | --- | --- |
| CC(=O)Nc1c(C(C)=O)c(=O)n(C)c2nc(-c3ccc(Cl)cc3Cl)c(-c3ccc(Cl)cc3)cc12 | cell-free assay | competition with immobilised ligand | 1 µM | 100% |
| N[C@@H]1CCN(c2nccc(-c3cnn4ncccc34)n2)C1 | binding | – | 1 µM | 39% |
| CNC(=O)[C@@H]1CC[C@@H](n2c(-c3ccc4cnccc4c3)nc3ccc(C(=O)NCc4cccc(C(N)=O)c4)cc32)C1 | binding | competition with immobilised ligand | 1 µM | 97% |
| O=C(NCCCN1CCOCC1)c1ccc(Nc2nccc(-c3cc4ccccc4s3)n2)cc1 | binding | competition with immobilised ligand | 1 µM | 63% |
| CN(c1nccc(-c2cnn3ncccc23)n1)C1CC1 | binding | – | 1 µM | 100% |
| O=C(NCC1CCOCC1)c1n[nH]cc1NC(=O)c1c(F)cccc1F | binding | competition with immobilised ligand | 1 µM | 87% |
| COc1ccnn2ncc(-c3ccnc(N(C)C)n3)c12 | binding | – | 1 µM | 100% |
| C[C@@H](c1ccc(-n2cnc3c(N)ncnc32)cc1)N1CCc2nn(C)c(Cc3ccccc3)c2C1=O | binding | competition with immobilised ligand | 0.1 µM | 81% |
| COc1cnc(Nc2cccc(S(N)(=O)=O)c2)nc1N1CCN(c2ccccc2)CC1 | binding | competition with immobilised ligand | 1 µM | 80% |
| CN(C)c1nccc(-c2cnn3ncccc23)n1 | binding | – | 1 µM | 92% |
| CCc1ccccc1C(=O)Nc1n[nH]c2c(C)c(F)c(C3C(C#N)=C(C)N(C)C(C)=C3C#N)cc12 | cell-free assay | competition with immobilised ligand | 1 µM | 100% |
| O=C(c1ccc(Nc2ncc(Cl)c(-c3cc4ccccc4s3)n2)cc1)N1CCC(N2CCCC2)CC1 | binding | competition with immobilised ligand | 1 µM | 32% |
| O=C(Nc1ccc(Oc2ccc(F)cc2)cc1)N1CCc2ncccc2[C@H]1c1ccc(F)cc1 | cell-free assay | competition with immobilised ligand | 1 µM | 100% |
| Nc1ncc2c(n1)-c1c([nH]c3ccc(C#CC4CC4)cc13)CCCC2 | binding | competition with immobilised ligand | 1 µM | 87% |
| CN(C)C(=O)Cn1cc(-c2nc([C@@](C)(c3ccc(-c4cnc(N)nc4)cc3)C3CC3)no2)cn1 | cell-free assay | competition with immobilised ligand | 1 µM | 100% |
| c1cncc(-c2cccc(Nc3nccc(NC4CCCCC4)n3)c2)c1 | binding | competition with immobilised ligand | 10 µM | 100% |
| O=C(Nc1cccnn1)N1CC(C/C=C/c2cncc(Oc3ccc(C(F)(F)F)cn3)n2)C1 | cell-free assay | competition with immobilised ligand | 1 µM | 98% |
| CN(C)c1nccc(-c2cnc3ncccn23)n1 | binding | – | 1 µM | 81% |
| CCC(=O)N[C@@H]1CC[C@H](C(=O)N(C)c2ccc(-c3nc4ccccc4o3)cc2)C1 | cell-free assay | competition with immobilised ligand | 1 µM | 100% |
| Cc1cnc(Nc2ccc(C(=O)N3CCC(N4CCCC4)CC3)cc2)nc1-c1cc2ccccc2s1 | binding | competition with immobilised ligand | 1 µM | 21% |
